Measured values as given in ChEMBL document CHEMBL1158614, “Synthesis and biological evaluation of azobicyclo[3.3.0] octane derivatives as dipeptidyl peptidase 4 inhibitors for the treatment of type 2 diabetes” (Bioorg Med Chem Lett, 2010).
Each block holds one compound with its values, some of them ahead of it.

Legend:
Dipeptidyl peptidase 4 = Dipeptidyl peptidase 4 (Homo sapiens, UniProt P27487)
Mus musculus [1] = experiment: Antidiabetic activity in ICR mouse assessed as reduction in glucose AUC (0 to 120) at 10 mg/kg, po pretreated 30 mins before glucose challenge measured after 120 mins by oral glucose tolerance test relative to control; type: functional, organism-based; design: dose 10 mg/kg
Summary of the method: (§1)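 Lean ICR mice were dosed orally at 1, 3 or 10 mg/kg 0.5 h before an oral glucose challenge. Blood glucose was followed over 0–120 min, and glucose AUC0–120 min was expressed as percent change versus vehicle control. Data are mean ± SEM, n = 5 per group; P versus control.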

Mus musculus [2] = experiment: Antidiabetic activity in ICR mouse assessed as reduction in glucose AUC (0 to 120) at 3 mg/kg, po pretreated 30 mins before glucose challenge measured after 120 mins by oral glucose tolerance test relative to control; type: functional, organism-based; design: dose 3 mg/kg
Summary of the method: as §1

Mus musculus [3] = experiment: Antidiabetic activity in ICR mouse assessed as reduction in glucose AUC (0 to 120) at 1 mg/kg, po pretreated 30 mins before glucose challenge measured after 120 mins by oral glucose tolerance test relative to control; type: functional, organism-based; design: dose 1 mg/kg
Summary of the method: as §1

[4] = (§2) Apparent total oral clearance in Sprague-Dawley rat at 3 mg/kg, po; type: ADME, organism-based; design: dose 3 mg/kg, route oral; settings: Sprague-Dawley, in vivo
Summary of the method: (§3)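 Single oral dose of 3.0 mg/kg given to Sprague-Dawley rats, n = 6. Plasma concentration–time profiles gave apparent total plasma clearance (CL_z/F), half-life, AUC0–t and peak plasma concentration (Cmax).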

Cynomolgus monkey [5] = experiment: animal or person; settings: Macaca fascicularis, po, 9 h, read-out: Inhibition
[6] = Half life in Sprague-Dawley rat at 3 mg/kg, po; type: ADME, organism-based; design: dose 3 mg/kg, route oral; settings: in vivo
Summary of the method: as §3

Cynomolgus monkey [7] = experiment: animal or person; settings: Macaca fascicularis, po, 12 h, read-out: Inhibition
[8] = Cmax in Sprague-Dawley rat at 3 mg/kg, po; type: ADME, organism-based; design: dose 3 mg/kg, route oral; settings: in vivo
Summary of the method: as §3

[9] = (§4) AUC (0 to t) in Sprague-Dawley rat at 3 mg/kg, po; type: ADME, organism-based, Plasma; design: dose 3 mg/kg, route oral; settings: Sprague-Dawley, plasma
Summary of the method: as §3

Cynomolgus monkey [10] = experiment: animal or person; settings: Macaca fascicularis, po, 5 h, read-out: Inhibition
Rattus norvegicus [11] = experiment: as §2; type: ADME, organism-based; design: dose 3 mg/kg, route oral; settings: in vivo
Summary of the method: as §3

Rattus norvegicus [12] = experiment: as §4; type: ADME, organism-based, Plasma; design: dose 3 mg/kg, route oral; settings: in vivo
Summary of the method: as §3

Chain of Dipeptidyl peptidase 4 (P27487 whole entry): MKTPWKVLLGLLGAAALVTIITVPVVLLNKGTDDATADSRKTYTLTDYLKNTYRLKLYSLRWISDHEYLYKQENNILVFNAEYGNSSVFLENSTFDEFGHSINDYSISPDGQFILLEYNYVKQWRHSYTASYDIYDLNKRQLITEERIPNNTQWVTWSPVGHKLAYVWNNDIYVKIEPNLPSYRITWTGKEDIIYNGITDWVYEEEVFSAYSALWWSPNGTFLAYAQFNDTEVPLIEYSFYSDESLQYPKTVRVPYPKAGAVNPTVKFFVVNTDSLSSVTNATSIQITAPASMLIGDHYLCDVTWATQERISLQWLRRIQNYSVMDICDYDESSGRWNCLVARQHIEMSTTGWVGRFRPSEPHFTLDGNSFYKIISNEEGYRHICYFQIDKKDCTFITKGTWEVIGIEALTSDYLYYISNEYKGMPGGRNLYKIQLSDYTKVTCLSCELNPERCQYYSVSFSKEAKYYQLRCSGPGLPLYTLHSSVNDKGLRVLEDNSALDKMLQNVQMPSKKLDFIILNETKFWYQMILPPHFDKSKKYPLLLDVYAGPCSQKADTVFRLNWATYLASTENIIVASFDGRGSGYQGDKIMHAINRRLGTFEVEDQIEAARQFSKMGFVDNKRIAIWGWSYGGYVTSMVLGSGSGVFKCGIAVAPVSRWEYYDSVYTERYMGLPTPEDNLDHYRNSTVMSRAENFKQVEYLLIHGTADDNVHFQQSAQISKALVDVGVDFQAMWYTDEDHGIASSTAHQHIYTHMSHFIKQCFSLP

IC50 (Dipeptidyl peptidase 4): 120 nM
Compound: CC(C)NC(=O)N1C[C@H]2C[C@@H](NCC(=O)N3CCC[C@H]3C#N)C[C@H]2C1

Compound: N#C[C@@H]1CCCN1C(=O)CNC12CC3CC(CC(O)(C3)C1)C2
AUC (Mus musculus [1]): 51.4%
AUC (Mus musculus [2]): 41.7%
AUC (Mus musculus [3]): 35.8%

Compound: CN(C)C(=O)N1C[C@@H]2C[C@@](C)(NCC(=O)N3CCC[C@H]3C#N)C[C@@H]2C1
CL/F [4]: 564 mL/min/kg
inhibition in vivo at 20 mg/kg (Cynomolgus monkey [5]): > 75%
half-life [6]: 54 min
inhibition in vivo at 20 mg/kg (Cynomolgus monkey [7]): 51%
Cmax [8]: 146 ng/mL
AUC(0-t) [9]: 120 ng·h/mL

IC50 (Dipeptidyl peptidase 4): 24 nM
Compound: COC(=O)N1C[C@H]2C[C@@H](NCC(=O)N3CCC[C@H]3C#N)C[C@H]2C1

Compound: CN(C)C(=O)N1C[C@H]2C[C@@H](NCC(=O)N3CCC[C@H]3C#N)C[C@H]2C1
AUC (Mus musculus [1]): 45%
CL/F [4]: 190 mL/min/kg
AUC (Mus musculus [2]): 42%
half-life [6]: 56.4 min
inhibition in vivo at 20 mg/kg (Cynomolgus monkey [10]): > 75%
Cmax [8]: 39.4 ng/mL
AUC(0-t) [9]: 68.7 ng·h/mL
AUC (Mus musculus [3]): 39.7%

IC50 (Dipeptidyl peptidase 4): 69 nM
Compound: N#C[C@@H]1CCCN1C(=O)CN[C@@H]1C[C@@H]2CN(C(=O)N3CCCCC3)C[C@@H]2C1

IC50 (Dipeptidyl peptidase 4): 14 nM
Compound: N#C[C@@H]1CCCN1C(=O)CN[C@@H]1C[C@@H]2CN(C(=O)CO)C[C@@H]2C1

IC50 (Dipeptidyl peptidase 4): 50 nM
Compound: N#C[C@@H]1CCCN1C(=O)CN[C@@H]1C[C@@H]2CN(C(=O)N3CCOCC3)C[C@@H]2C1

IC50 (Dipeptidyl peptidase 4): 39 nM
Compound: N#C[C@@H]1CCCN1C(=O)CN[C@@H]1C[C@@H]2CN(C(=O)N3CCCC3)C[C@@H]2C1

Compound: CN(C)C(=O)N1C[C@@H]2C[C@](C)(NCC(=O)N3CCC[C@H]3C#N)C[C@@H]2C1
CL (Rattus norvegicus [11]): 847.8 mL/min/kg
half-life [6]: 195 min
inhibition in vivo at 20 mg/kg (Cynomolgus monkey [7]): 38%
inhibition in vivo at 20 mg/kg (Cynomolgus monkey [10]): > 75%
Cmax [8]: 165 ng/mL
AUC (Rattus norvegicus [12]): 266.3 ng·h/mL
